Data set [1] is described as follows: Oral bioavailability in Sprague-Dawley rat at 10 mg/kg, po. It is filed as ADME, organism-based. To be noted: in vivo. A digest of the protocol: (§1)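 Male Sprague-Dawley rats were dosed either into the femoral vein at 1 mg/kg in DMSO (n = 3) or by oral gavage at 10 mg/kg as an Ora-Plus suspension, pH 2.0-2.2 with methanesulfonic acid (n = 2). Serial jugular-vein blood was taken into heparinized tubes over 12-24 h. Parameters were derived by noncompartmental analysis.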

Data set [2] in a line: Clearance in Sprague-Dawley rat at 1 mg/kg, iv. It is filed as ADME, organism-based. Further details: dose 1 mg/kg, route intravenous. To be noted: in vivo. A digest of the protocol:
(§2)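 Male Sprague-Dawley rats, n = 3, given 1 mg/kg as a DMSO solution into the femoral vein. Serial jugular-vein blood samples were taken into heparinized tubes over 12-24 h. Parameters were derived by noncompartmental analysis.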

Data set [3] is described as follows: Volume of distribution at steady state in Sprague-Dawley rat at 1 mg/kg, iv. It is filed as ADME, organism-based. More on the design: dose 1 mg/kg, route intravenous. To be noted: in vivo, read-out: Vdss. A digest of the protocol: as §2
The nature of data set [4]: Half life in Sprague-Dawley rat at 1 mg/kg, iv or 10 mg/kg po. It is filed as ADME, organism-based. To be noted: in vivo. A digest of the protocol:
as §1

For data set [5], the target named is T1, Vascular endothelial growth factor receptor 2 (Homo sapiens, UniProt P35968). The data set is described as follows: Inhibition of KDR phosphorylation. The format is functional.
The nature of data set [6]: Oral bioavailability in Sprague-Dawley rat at 3 mg/kg, po. To be noted: in vivo. The format is ADME, organism-based. A digest of the protocol: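 Male Sprague-Dawley rats given 3 mg/kg by oral gavage as an Ora-Plus suspension adjusted to pH 2.0-2.2 with methanesulfonic acid. Serial jugular-vein blood was taken into heparinized tubes over 12-24 h. Noncompartmental analysis.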

Data set [7] has as its target T1, Vascular endothelial growth factor receptor 2. The data set can be described thus: Selectivity for VEGF-stimulated HUVEC cell proliferation over FGF-induced HUVEC cell proliferation. It is filed as functional, cell-based. A digest of the protocol:
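HUVECs seeded at 3000/well in DMEM with 10% FBS, 22 h, then preincubated 2 h with compound serial dilutions. Stimulated with 50 ng/mL VEGF or 20 ng/mL bFGF for 72 h at 37 °C, 5% CO₂. Cells washed, frozen, then quantified with CyQuant dye. IC50s from four-parameter logistic fit; ratio of FGF over VEGF IC50.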

Structures are written as SMILES.

T1 sequence (P35968 whole entry): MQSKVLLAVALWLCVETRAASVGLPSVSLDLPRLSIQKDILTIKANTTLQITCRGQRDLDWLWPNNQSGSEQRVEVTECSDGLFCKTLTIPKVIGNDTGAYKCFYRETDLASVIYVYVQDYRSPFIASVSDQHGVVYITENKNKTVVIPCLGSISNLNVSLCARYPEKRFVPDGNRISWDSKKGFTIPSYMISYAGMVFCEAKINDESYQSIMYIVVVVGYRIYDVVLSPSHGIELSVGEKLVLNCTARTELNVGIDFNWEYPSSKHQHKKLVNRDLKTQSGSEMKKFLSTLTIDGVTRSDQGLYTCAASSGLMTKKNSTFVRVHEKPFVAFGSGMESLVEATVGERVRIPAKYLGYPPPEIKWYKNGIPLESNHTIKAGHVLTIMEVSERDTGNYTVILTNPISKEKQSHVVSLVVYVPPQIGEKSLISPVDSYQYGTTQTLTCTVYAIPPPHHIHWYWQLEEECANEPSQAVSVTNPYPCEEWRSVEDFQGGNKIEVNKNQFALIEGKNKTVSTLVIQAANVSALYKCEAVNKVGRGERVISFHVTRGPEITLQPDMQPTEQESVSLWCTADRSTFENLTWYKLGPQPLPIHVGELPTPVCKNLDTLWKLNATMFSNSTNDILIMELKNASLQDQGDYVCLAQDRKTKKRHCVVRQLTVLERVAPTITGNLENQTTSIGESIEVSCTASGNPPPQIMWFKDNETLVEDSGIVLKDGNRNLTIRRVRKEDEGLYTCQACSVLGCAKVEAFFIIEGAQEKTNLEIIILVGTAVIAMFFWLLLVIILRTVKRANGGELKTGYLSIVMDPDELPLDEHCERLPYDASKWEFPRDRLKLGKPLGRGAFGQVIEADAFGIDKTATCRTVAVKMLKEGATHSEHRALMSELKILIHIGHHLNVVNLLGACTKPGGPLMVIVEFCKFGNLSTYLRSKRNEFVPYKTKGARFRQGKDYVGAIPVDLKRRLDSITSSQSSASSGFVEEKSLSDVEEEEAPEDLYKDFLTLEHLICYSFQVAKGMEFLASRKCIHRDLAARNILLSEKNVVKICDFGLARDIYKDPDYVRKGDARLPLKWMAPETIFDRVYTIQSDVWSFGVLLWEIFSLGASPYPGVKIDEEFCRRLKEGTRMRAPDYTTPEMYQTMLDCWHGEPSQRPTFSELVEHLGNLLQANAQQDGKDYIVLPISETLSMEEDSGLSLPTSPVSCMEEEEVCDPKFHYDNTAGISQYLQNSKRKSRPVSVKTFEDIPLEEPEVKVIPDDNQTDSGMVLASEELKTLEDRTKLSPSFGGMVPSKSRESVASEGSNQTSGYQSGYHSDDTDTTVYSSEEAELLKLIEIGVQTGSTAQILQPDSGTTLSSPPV

`CN1CCC[C@@H]1COc1cc(Nc2nc3cc(Oc4ccnc5ccccc45)ccc3[nH]2)ccc1C(F)(F)F`: in data set [1], the bioavailability – broadly, dose-corrected exposure relative to a reference, in per cent – amounted to 24%. In data set [2], the clearance (in general, the volume of plasma or blood freed of the substance per unit of time) was 16.7 mL/min/kg. Further, in data set [3], the Vd was determined as 5.8 L/kg. The half-life – broadly, how long it takes for the measured level to halve – in data set [4] is 288 min. Moreover, the affinity in data set [5] corresponds to a Ki of 1 nM.
For the molecule `CNC(=O)c1cc(Oc2ccc3[nH]c(Nc4ccc(C(F)(F)F)c(OC[C@H]5CCCN5C)c4)nc3c2)ccn1`, the inhibition constant Ki (in general, the equilibrium dissociation constant of an inhibitor or competing ligand from its target) in data set [5] stood at 2 nM.
The same measure, in the same setting: in the case of `CN1CCN(Cc2cc(Nc3nc4cc(Oc5ccnc6[nH]ccc56)ccc4o3)ccc2Cl)CC1` it was 2 nM.
On the same count and under the same terms, the result for `CN1CCN(Cc2cc(Nc3nc4ccc(Oc5ccnc6[nH]ccc56)cc4[nH]3)ccc2Cl)CC1` reads 3 nM.
As to `CNC(=O)c1cc(Oc2ccc3c(c2)nc(Nc2ccc(Cl)c(CN4CCN(C)CC4)c2)n3C)ccn1`, affinity in data set [5] was put at a Ki of 10 nM. This Ki is about 3.3-fold higher than that of the molecule before.
On the same count and under the same terms, in the case of `CN1CCC[C@H]1COc1cc(Nc2nc3cc(Oc4ccnc(C(N)=O)c4)ccc3o2)ccc1Cl` it was 3 nM.
Turning to `CNC(=O)c1cc(Oc2ccc3oc(Nc4ccc(Cl)c(CN5CCN(C)CC5)c4)nc3c2)ccn1`, the inhibition constant (Ki) in data set [5] amounted to 4 nM. This Ki and that of the molecule before are within 1.5-fold of each other.
On the same count and under the same terms, in the case of `CNC(=O)c1cc(Oc2ccc3oc(Nc4ccc(Cl)cc4)nc3c2)ccn1` it was 12 nM; in that of `CN1CCN(Cc2cc(Nc3nc4ccc(Oc5ncnc6[nH]ccc56)cc4[nH]3)ccc2Cl)CC1`, 17 nM; in that of `CCN(CC)CCOc1cc(Nc2nc3cc(Oc4ccnc(C(=O)NC)c4)ccc3o2)ccc1Cl`, 5 nM.
Take `CNC(=O)c1cc(Oc2ccc3[nH]c(Nc4ccc(C(F)(F)C(F)(F)F)c(OC[C@H]5CCCN5C)c4)nc3c2)ccn1`: the Ki in data set [5] is 9 nM.
Still for that read-out and setting: the result for `CNc1nccc(Oc2ccc3oc(Nc4ccc(Cl)c(CN5CCN(C)CC5)c4)nc3c2)n1` reads 25 nM; that for `CNC(=O)c1cc(Oc2ccc3oc(Nc4ccc(Cl)c(OCC5CCNCC5)c4)nc3c2)ccn1`, 3 nM; that for `COc1cc2nccc(Oc3ccc4[nH]c(Nc5ccc(Cl)c(CN6CCN(C)CC6)c5)nc4c3)c2cc1OC`, 0.2 nM.
`CNC(=O)c1cc(Oc2ccc3oc(Nc4ccc(Cl)c(OCCN(C)C)c4)nc3c2)ccn1` displayed an inhibition constant Ki in data set [5] of 4 nM.
The same measure, in the same setting: the result for `CNc1cc(Oc2ccc3oc(Nc4ccc(Cl)c(CN5CCN(C)CC5)c4)nc3c2)ncn1` reads 20 nM.
Regarding `CNC(=O)c1cc(Oc2ccc3oc(Nc4ccc(Cl)c(OC[C@@H]5CCCN5C)c4)nc3c2)ccn1`, the clearance in data set [2] was 56.7 mL/min/kg. For the same molecule, in data set [3], the Vd was found to be 8.4 L/kg. Further, in data set [4], the half-life was 108 min. The molecule further displayed a bioavailability in data set [6] of 40%.
As to `FC(F)(F)c1cc(Nc2nc3cc(Oc4ccncc4)ccc3[nH]2)ccc1Cl`, affinity in data set [5] was put at a Ki of 160 nM. That is a sub-micromolar value.
Same read-out and setting: the result for `CNC(=O)c1cc(Oc2ccc3[nH]c(Nc4ccc(C(F)(F)F)c(OCCN(C)C)c4)nc3c2)ccn1` reads 3 nM; that for `CNc1nccc(Oc2ccc3[nH]c(Nc4ccc(Cl)c(CN5CCN(C)CC5)c4)nc3c2)n1`, 40 nM; that for `FC(F)(F)c1cc(Nc2nc3ccc(Oc4ccnc5[nH]ccc45)cc3[nH]2)ccc1Cl`, 48 nM.
In data set [5], `CNC(=O)c1cc(Oc2ccc3[nH]c(Nc4ccc(Cl)c(CN5CCN(C)CC5)c4)nc3c2)ccn1` registered a Ki of 3.9 nM.
The molecule `CN1CCCC1COc1cc(Nc2nc3cc(Oc4ccnc5[nH]ccc45)ccc3o2)ccc1Cl` (single isomer, unassigned) returned a bioavailability in data set [1] of 17%. In data set [2], this molecule showed a clearance of 20.7 mL/min/kg. The Vd in data set [3] was 5.02 L/kg. For the same molecule, the half-life in data set [4] is 172 min. In data set [5], affinity was put at a Ki of 1.6 nM.
`CN1CCN(Cc2cc(Nc3nc4cc(Oc5ccnc6ccccc56)cc(Cl)c4o3)ccc2Cl)CC1` had a Ki in data set [5] of 2 nM.
In data set [5], `CNC(=O)c1cc(Oc2ccc3[nH]c(Nc4cc(OCCN5CCCC5)cc(C(F)(F)F)c4)nc3c2)ccn1` showed an inhibitory constant (Ki) of 287 nM.
Still for that read-out and setting: the result for `CNC(=O)c1cc(Oc2cc(F)c3oc(Nc4ccc(Cl)c(OC[C@@H]5CCCN5C)c4)nc3c2)ccn1` reads 3 nM; that for `CSc1nccc(Oc2ccc3[nH]c(Nc4ccc(Cl)c(CN5CCN(C)CC5)c4)nc3c2)n1`, 128 nM.
Molecule `COc1cc2ncnc(Oc3ccc4oc(Nc5ccc(Cl)c(OC[C@@H]6CCCN6C)c5)nc4c3)c2cc1OC` displayed a bioavailability in data set [1] of 60%. Further, the Ratio IC50 in data set [7] came out at 10. Also, the clearance in data set [2] was 14.8 mL/min/kg. The Vd in data set [3] came to 6.88 L/kg. The same molecule showed a half-life in data set [4] of 368 min. For the same molecule, in data set [5], the affinity, expressed as Ki, was 0.5 nM.
Turning to `CNC(=O)c1cc(Oc2ccc3oc(Nc4ccc(Cl)c(CN5CCOCC5)c4)nc3c2)ccn1`, in data set [5], the Ki is 4 nM.
In turn, `CNC(=O)c1cc(Oc2cc(Cl)c3oc(Nc4ccc(Cl)c(CN5CCN(C)CC5)c4)nc3c2)ccn1` gave a Ki in data set [5] of 10 nM.
On the same count and under the same terms, the result for `COc1cc2ncnc(Oc3ccc4[nH]c(Nc5ccc(Cl)cc5)nc4c3)c2cc1OC` reads 8 nM.
Regarding `COc1cc2nccc(Oc3ccc4oc(Nc5ccc(Cl)c(OC[C@@H]6CCCN6C)c5)nc4c3)c2cc1OC`, in data set [5], the affinity corresponds to a Ki of 0.5 nM.
In data set [1], `COc1cc2nccc(Oc3ccc4oc(Nc5ccc(Cl)c(CN6CCN(C)CC6)c5)nc4c3)c2cc1OC` registered a bioavailability of 67%. Also, the Ratio IC50 in data set [7] turned out to be 10. In data set [2], this molecule had a clearance of 27.2 mL/min/kg. Besides, the Vd in data set [3] came to 12.1 L/kg. Moreover, the half-life in data set [4] is 332 min. Besides, affinity in data set [5] was put at a Ki of 0.5 nM.
In the case of `CN1CCN(Cc2cc(Nc3nc4cc(Oc5ccnc6ccccc56)ccc4[nH]3)ccc2Cl)CC1`, in data set [5], affinity was put at a Ki of 2 nM.
On the same count and under the same terms, in the case of `CN1CCN(Cc2cc(Nc3nc4cc(Oc5ccnc6ccccc56)ccc4o3)ccc2Cl)CC1` it was 3.6 nM.

The values above are taken from ChEMBL document CHEMBL1148766, “Design, synthesis, and evaluation of orally active benzimidazoles and benzoxazoles as vascular endothelial growth factor-2 receptor tyrosine kinase inhibitors” (J Med Chem, 2007).
